Measurements from different studies.
Lines come from different studies, so protocols differ.
Cell line: MCF7
Observed: cell growth or viability

`COc1cc(OC)c(/C=C/S(=O)(=O)Nc2ccc(OC)c(N)c2)c(OC)c1` gave an IC50 of 0.004 µM (trypan blue; 96 h).
For `CC/C(=C(/c1ccc(OCCNC)cc1)c1ccc(B2OC(C)(C)C(C)(C)O2)cc1)c1ccccc1`, the IC50 was 0.708 µM (5 days).
With `CNc1nc2ccccc2n2c(-c3cccc(OC)c3)cnc12` the IC50 was 0.217 µM (neutral red; 96 h).
`FC(F)(F)c1cccc(Nc2ncnc3ccc(NCc4ccccc4)cc23)c1` gave an IC50 of 6.83 µM (MTT; 24 h).
The IC50 of `Cc1occc(=O)c1[O-].[Cl-].[W+4].c1cc[cH-]c1.c1cc[cH-]c1` is reported as 330 µM (MTT).
The IC50 of `CN(C)CCCn1cccc1/C=N/NC(=O)Nc1cc2c(Nc3ccc(F)c(Cl)c3)ncnc2cc1O[C@H]1CCOC1` is reported as 6.17 µM (MTT; 72 h).
With `Fc1ccc(-c2nc3ccccc3[nH]2)cc1` the IC50 was 68 µM (MTT; 48 h).
For `O=C(N/N=C/CN1CCOCC1)Nc1cc2c(Nc3ccc(F)c(Cl)c3)ncnc2cc1O[C@H]1CCOC1`, the IC50 was 1.08 µM (MTT; 72 h).
`Cc1ccc(-c2nn(-c3ccc(S(C)(=O)=O)cc3)cc2/C=N\N=c2/[nH]c(-c3ccc([N+](=O)[O-])cc3)cs2)cc1` gave an IC50 of 36 µM (MTT; 48 h).
For `O=C(NC(=S)N1CCCC1)c1ccc2ccccc2c1`, the IC50 was 3.62 µM (48 h).
`O=C(/C=C/c1ccccc1)c1ccccc1` gave an IC50 of greater than 50 µM (resazurin; 72 h).
With `Oc1ncnc2cc(Nc3nc(-c4ccccc4)cs3)ccc12` the IC50 was 6.21 µM (MTT).
The IC50 of `COc1cc2ncnc(Nc3ccc(F)c(Cl)c3)c2cc1NC(=O)N/N=C/c1cccn1CCCN1CCOCC1` is reported as 1.44 µM (MTT; 72 h).
`COc1ccnc(Nc2ccc3ncnc(Nc4cccc(C(F)(F)F)c4)c3c2)c1` gave an IC50 of 5.84 µM (MTT; 24 h).
With `CC(C)Cc1ccc(-c2nn(-c3ccc(S(C)(=O)=O)cc3)cc2/C=N/N=c2\[nH]c(-c3ccc(Br)cc3)cs2)cc1` the IC50 was 8.26 µM (MTT; 48 h).
For `Cc1ccc2nc(-c3ccc(Cl)cc3)n(Cc3ccccc3)c2c1`, the IC50 was 5.66 µM (MTT).
For `CC(=O)O[C@H]1C(=O)[C@@]2(C)[C@H]([C@H](OC(=O)c3ccccc3)[C@]3(O)C[C@H](OC(=O)[C@H](O)[C@@H](NC(=O)c4ccccc4)c4ccccc4)C(C)=C1C3(C)C)[C@]1(OC(C)=O)CO[C@@H]1C[C@@H]2O`, the IC50 was 1 µg/mL.
With `COC(=O)c1ccc(-n2nc(SC)nc2N)cc1` the IC50 was 23.4 µM (MTT).
`CC1CCC(OCn2c[n+](Cc3ccccc3)c3ccccc32)CC1` (stereo not drawn) has an IC50 of 27 µM (MTT; 72 h).
The IC50 of `CC(C)(C)c1ccc(S(=O)(=O)NN=Cc2cn(CCN3CCOCC3)c3ccccc23)cc1` is reported as 67.8 µM (MTT; 48 h).
The IC50 of `Cc1ccc2nc(-c3cc(Br)ccc3O)[nH]c2c1` is reported as 4.37 µM (MTT; 48 h).
`CC1(C)[C@@H](O)CC[C@]2(C)[C@H]3C(=O)C=C4[C@@H]5C[C@@](C)(C(=O)O)CC[C@]5(C)CC[C@@]4(C)[C@]3(C)CC[C@@H]12` gave an IC50 of greater than 100 µM (MTT; 48 h).
`Oc1cccc(-c2ccc3ncnc(Nc4cccc(C(F)(F)F)c4)c3c2)c1` gave an IC50 of 18.1 µM (MTT; 24 h).
`O=C(NC(=S)N1CCCCC1)c1ccc2ccccc2c1` gave an IC50 of 7.32 µM (48 h).
`Cc1ccc2nc(-c3ccc([N+](=O)[O-])cc3)n(Cc3ccccc3)c2c1` has an IC50 of 7.86 µM (MTT).
For `O=C(N/N=C/c1cccn1CCN1CCCC1)Nc1cc2c(Nc3ccc(F)c(Cl)c3)ncnc2cc1O[C@H]1CCOC1`, the IC50 was 1.2 µM (MTT; 72 h).
With `O=C(NC(=S)Nc1ccc([N+](=O)[O-])cc1)c1ccc2ccccc2c1` the IC50 was 7.7 µM (48 h).
`O=c1c(O)c(-c2ccc(O)cc2)oc2cc(O)cc(O)c12` gave an IC50 of 27.2 µM (WST-1; 48 h).
For `CC[C@H](C)C(=O)O[C@H]1C[C@H](O)C=C2C=C[C@H](C)[C@H](CC[C@@H](O)C[C@@H](O)CC(=O)O)[C@H]21`, the IC50 was 98 µg/mL (SRB; 72 h).
For `O=S(=O)(NN=Cc1cn(CCN2CCOCC2)c2ccccc12)c1ccc(-c2ccccc2)cc1`, the IC50 was 17.3 µM (MTT; 48 h).
With `COc1cc2ncnc(Nc3ccc(F)c(Cl)c3)c2cc1NC(=O)N/N=C/c1cccn1CCN1CCCCC1` the IC50 was 2.18 µM (MTT; 72 h).
For `CC(C)Cc1ccc(-c2nn(-c3ccc(S(C)(=O)=O)cc3)cc2/C=N\N=C2/NC(=O)CS2)cc1`, the IC50 was 6.25 µM (MTT; 48 h).
The IC50 of `COc1cccc2c1C(=O)c1c(O)c3c(c(O)c1C2=O)C[C@@](O)(C(=O)CO)C[C@@H]3O[C@H]1C[C@H](N)[C@H](O)[C@H](C)O1` is reported as 0.06 µM (SRB).
`CSc1ccc(-c2nc3ccccc3[nH]2)cc1` has an IC50 of 33.2 µM (MTT; 48 h).
`CS(=O)(=O)c1nc(N)n(-c2ccc(C(=O)O)cc2)n1` gave an IC50 of 21.9 µM (MTT).
`CCN(CC)C/C=N/NC(=O)Nc1cc2c(Nc3ccc(F)c(Cl)c3)ncnc2cc1O[C@H]1CCOC1` gave an IC50 of 2.34 µM (MTT; 72 h).
With `Cc1ccc2nc(-c3cccc([N+](=O)[O-])c3)[nH]c2c1` the IC50 was 19.2 µM (MTT; 48 h).
`Clc1ccc(C[n+]2cn(CCc3ccccc3)c3ccccc32)cc1` gave an IC50 of 13 µM (MTT; 72 h).
For `COc1ccc(-c2csc(Nc3ccc4c(O)ncnc4c3)n2)cc1`, the IC50 was 9.75 µM (MTT).
With `COc1cccc(C(=O)O[C@@H]2CN3Cc4c(cc5c(c4OC)OCO5)[C@@]24C=C[C@H](OC)C[C@@H]34)c1` the IC50 was greater than 10 µM (WST-1).
`CCCCc1ccc2[nH]c(NC(=O)OC)nc2c1` gave an IC50 of 0.0996 µM (CCK-8; 72 h).
For `COc1cc2ncnc(Nc3ccc(F)c(Cl)c3)c2cc1NC(=O)N/N=C/CN1CCN(C)CC1`, the IC50 was 8.76 µM (MTT; 72 h).
With `O=C1NC(c2ccccc2)(c2ccccc2)C(=O)N1Cc1cn(-c2c3ccccc3nc3ccccc23)nn1` the IC50 was 42.7 µM (MTT).
With `CSc1nc(/N=C/c2cccc(O)c2)n(-c2ccc(C(=O)O)cc2)n1` the IC50 was 31.2 µM (MTT).
`Cc1ccc2nc(-c3ccc(Cl)cc3)[nH]c2c1` has an IC50 of 25.6 µM (MTT; 48 h).
With `COc1cc(/C=N/c2nc(SC)nn2-c2ccc(C(=O)O)cc2)ccc1O` the IC50 was 29.4 µM (MTT).
`Cc1ccc2nc(-c3ccc(F)cc3)[nH]c2c1` has an IC50 of 38.6 µM (MTT; 48 h).
With `c1ccc(-c2ccccn2)nc1` the IC50 was greater than 50 µM (MTT; 48 h).
